From ChEMBL document CHEMBL1142507, “Novel potent and selective Ca2+ release-activated Ca2+ (CRAC) channel inhibitors. Part 3: synthesis and CRAC channel inhibitory activity of 4'-[(trifluoromethyl)pyrazol-1-yl]carboxanilides” (Bioorg Med Chem, 2008) come the findings set out here.

Structures are written as SMILES.

Assay [1] deals with PC-12. Nature of the assay: Inhibition of VOC channel-mediated calcium influx in […] PC12-h5 cells at 10 uM. The settings on record: Rattus norvegicus. The class given is cell-based. In short, it runs like this:
(§1)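 PC12-h5 cells (1 × 10⁶ cells/ml) loaded with 1 µM Fura-2/AM for 45 min at room temperature in HEPES buffer pH 7.4, then washed. Depolarized with 50 mM KCl for 20 min. Intracellular Ca²⁺ measured at the 20 min endpoint from the 340/380 nm excitation ratio (500 nm emission), with compound autofluorescence subtracted.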

The subject of assay [2] is Jurkat. Kind of assay: Inhibition of PHA-induced IL2 production in human Jurkat T lymphocytes. The format is functional, cell-based. In short, it runs like this:
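Jurkat T cells (5 × 10⁶ cells/ml) stimulated with PHA (20 µg/ml) for 20 h. IL-2 in the supernatant quantified by human IL-2 ELISA.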

Assay [3] is described as follows: Inhibition of CRAC channel-mediated calcium influx in human Jurkat cells. The format is cell-based. In outline: (§2)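 Jurkat cells (2 × 10⁶ cells/ml) loaded with 1 µM Fura-2/AM for 45 min at room temperature in HEPES buffer pH 7.4 (NaCl 137, KCl 5.8, MgCl₂ 1, CaCl₂ 2.5, glucose 5, HEPES 10 mM), then washed. Thapsigargin-induced Ca²⁺ influx read by 340/380 nm excitation, 500 nm emission, with cell-free compound fluorescence subtracted. IC50 taken from percent inhibition.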

Assay [4] deals with Mus musculus. Kind of assay: Inhibition of trinitrochlorobenzene-induced contact hypersensitivity in 1 hr before pretreated CD1 mouse assessed as ear swelling at 30 mg/kg, po. The class given is functional. In short, it runs like this:
(§3)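 Mice challenged with TNCB on both sides of the ear pinna. Compound given orally 1 h before TNCB exposure, with 0.5% MC vehicle given orally to control animals. Ear thickness measured by dial gauge 24 h after challenge and swelling calculated from the pre-exposure value.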

Assay [5] relates to Jurkat. Nature of the assay: Selectivity ratio of IC50 for VOC channel in […] PC12-h5 cells over IC50 for CRAC channel in human Jurkat cells.
Assay [6] is described as follows: Inhibition of VOC channel-mediated calcium influx in […] PC12-h5 cells. The settings on record: Rattus norvegicus, PC-12. The format is cell-based. In outline: as §1
Assay [7] has as its system Rattus norvegicus. Nature of the assay: Inhibition of ovalbumin-induced airway eosinophilia in BN rat po dosed 1 hr before antigen challenge assessed as number of eosinophils in bronchoalveolar levage fluid after 24 hrs. The class given is functional. The settings on record: Lung. In outline: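 Sensitized rats were challenged 3 weeks later with aerosolized 1% (w/v) ovalbumin for 15 min. Compound given orally 1 h before exposure. BAL performed 24 h after challenge. Total white cells counted with a blood cell counter. Eosinophils identified morphologically on smears and eosinophil number per animal calculated. ED50 derived.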

The test system of assay [8] is Jurkat. Nature of the assay: Inhibition of CRAC channel-mediated calcium influx in human Jurkat cells at 10 uM. The class given is cell-based. In short, it runs like this:
as §2

Assay [9] deals with Mus musculus. Nature of the assay: Inhibition of trinitrochlorobenzene-induced contact hypersensitivity in 1 hr before orally pretreated CD1 mouse assessed as ear swelling. The format is functional. The settings on record: CD1, po. In short, it runs like this: as §3

For `O=C(Nc1ccc(-n2nc(C(F)(F)F)cc2C(F)(F)F)cc1)c1cccnc1`, the inhibition (usually the percentage by which the read-out fell short of the control) in [1] came out at 30%. In addition, the IC50 (in general, the concentration at which inhibition is half-maximal) in assay [2] amounted to 93 nM; in assay [3], 250 nM. For the same compound, in assay [4], the inhibition in vivo (commonly the relative decrease from the control value, in per cent) at 30 mg/kg amounted to 62%. Also, the Ratio IC50 in assay [5] was greater than 40.

`Cc1ccncc1C(=O)Nc1ccc(-n2nc(C(F)(F)F)cc2C(F)(F)F)cc1`: the IC50 in [3] was 290 nM; in assay [6], 6300 nM. The Ratio IC50 in assay [5] came out at 20.

As to `O=C(Nc1ccc(-n2nc(C(F)(F)F)cc2C(F)(F)F)cc1)c1ccncc1`, the half-inhibitory concentration (IC50) came to 16 nM in assay [2], 240 nM in [3] and 10000 nM in assay [6]. The inhibition in vivo at 30 mg/kg in assay [4] was 25%. The Ratio IC50 in [5] was found to be 42.

On to `O=C(Nc1ccc(-n2nc(C(F)(F)F)cc2C(F)(F)F)cc1)c1cncc(Br)c1`, for which the inhibition in assay [1] turned out to be 29%. Further, the half-maximal inhibitory concentration (IC50) in [2] was 24 nM; in assay [3], 150 nM. Also, the inhibition in vivo at 30 mg/kg in assay [4] was 17%. The Ratio IC50 in assay [5] was greater than 67.

Turning to `O=C(Nc1ccc(-n2nc(C(F)(F)F)cc2C(F)(F)F)cc1)c1cncc(F)c1`, the inhibition in [1] came out at 27%. For the same compound, the IC50 in assay [2] came to 18 nM; in assay [3] it was 77 nM. For the same compound, the inhibition in vivo at 30 mg/kg in [4] came to 44%. For the same compound, in [5], the Ratio IC50 was greater than 130.

For the compound `Cc1cncc(C(=O)Nc2ccc(-n3nc(C(F)(F)F)cc3C(F)(F)F)cc2)c1`, the half-maximal inhibitory concentration (IC50) in [3] is 210 nM; in [6], 3100 nM. Besides, the Ratio IC50 in assay [5] was 15.

Take `Nc1cncc(C(=O)Nc2ccc(-n3nc(C(F)(F)F)cc3C(F)(F)F)cc2)c1`: the inhibition in [1] was determined as 14%. Moreover, the concentration for half-maximal inhibition (IC50) in assay [2] worked out at 160 nM; in assay [3], 270 nM. Besides, in assay [4], the inhibition in vivo at 30 mg/kg turned out to be 59%. Moreover, the Ratio IC50 in [5] was greater than 37. Besides, the ED50 (in general, the midpoint of the dose-response relation) in assay [7] worked out at 4.4 mg/kg.

For `O=C(Nc1ccc(-n2nc(C(F)(F)F)cc2C(F)(F)F)cc1)c1ccccn1`, the inhibition in assay [8] is 14%.

`O=C(Nc1ccc(-n2nc(C(F)(F)F)cc2C(F)(F)F)cc1)c1cnccc1O`: the inhibition in assay [8] amounted to 21%.

As for `O=C(Nc1ccc(-n2nc(C(F)(F)F)cc2C(F)(F)F)cc1)c1cncs1`, the half-inhibitory concentration (IC50) in assay [3] turned out to be 960 nM; in assay [6], 10000 nM. In [5], the Ratio IC50 worked out at 10.

`Cc1nnsc1C(=O)Nc1ccc(-n2nc(C(F)(F)F)cc2C(F)(F)F)cc1`: the values for the 50% effective dose (ED50) in [9] and in assay [7] were 1.1 mg/kg and 2.4 mg/kg, respectively. Besides, the figures for the concentration for half-maximal inhibition (IC50) in assay [2], in assay [3] and in assay [6] were 17 nM, 150 nM and 4700 nM, respectively. In addition, the inhibition in vivo at 30 mg/kg in [4] is 100%. The Ratio IC50 in assay [5] came to 31.

For `O=C(Nc1ccc(-n2nc(C(F)(F)F)cc2C(F)(F)F)cc1)c1cnccc1C(F)(F)F`, the half-maximal inhibitory concentration (IC50) in [3] worked out at 430 nM; in [6] it was 2000 nM. In assay [5], the Ratio IC50 turned out to be 5.

`COc1ccncc1C(=O)Nc1ccc(-n2nc(C(F)(F)F)cc2C(F)(F)F)cc1`: the half-maximal inhibitory concentration (IC50) in [3] is 230 nM; in [6], 4800 nM. Also, the Ratio IC50 in assay [5] was 21.

With `Cc1nnsc1C(=O)Nc1ccc(-n2nc(C(F)(F)F)c3c2CCC3)cc1`, the figures for the half-inhibitory concentration (IC50) in assay [3] and in [6] were 400 nM and 3500 nM, respectively. Further, the Ratio IC50 in [5] was 8.8.

On to `Cc1nnsc1C(=O)Nc1ccc(-n2ccc(C(F)(F)F)n2)cc1`, for which the inhibition in [8] was 40%.

As for `O=C(Nc1ccc(-n2nc(C(F)(F)F)cc2C(F)(F)F)cc1)c1nccs1`, the inhibition in assay [1] worked out at 37%. Moreover, the half-inhibitory concentration (IC50) in assay [3] came out at 460 nM. Moreover, the Ratio IC50 in [5] was greater than 22.

With `Cc1nnsc1C(=O)Nc1ccc(-n2nc(C(F)(F)F)cc2C#N)cc1`, the inhibition in assay [1] came out at 45%. Besides, in assay [3], the half-inhibitory concentration (IC50) came to 220 nM. Further, the Ratio IC50 in assay [5] was greater than 45.

Turning to `Cc1ccc(C(=O)Nc2ccc(-n3nc(C(F)(F)F)cc3C(F)(F)F)cc2)cn1`, the inhibition in [1] was 27%. Besides, the 50% inhibitory concentration (IC50) in assay [2] worked out at 94 nM; in assay [3], 220 nM. In addition, the inhibition in vivo at 30 mg/kg in [4] came to 46%. Further, the Ratio IC50 in [5] was greater than 45.

`Cc1nnsc1C(=O)Nc1ccc(-n2nc(C(F)(F)F)cc2Cl)cc1`: the IC50 stood at 15 nM in assay [2], 82 nM in assay [3] and 2900 nM in [6]. The inhibition in vivo at 30 mg/kg in assay [4] turned out to be 42%. For the same compound, the Ratio IC50 in assay [5] stood at 35.

Take `Cc1ccc(-c2cc(C(F)(F)F)nn2-c2ccc(NC(=O)c3snnc3C)cc2)cc1`: the results for the 50% inhibitory concentration (IC50) in [3] and in assay [6] were 720 nM and 2500 nM, respectively. Further, the Ratio IC50 in assay [5] is 3.5.

Turning to `Cc1ccnc(C)c1C(=O)Nc1ccc(-n2nc(C(F)(F)F)cc2C(F)(F)F)cc1`, in assay [3], the half-maximal inhibitory concentration (IC50) was 1600 nM.

With `Nc1ccncc1C(=O)Nc1ccc(-n2nc(C(F)(F)F)cc2C(F)(F)F)cc1`, the IC50 in assay [3] turned out to be 780 nM; in assay [6], 2400 nM. In addition, the Ratio IC50 in assay [5] was 3.1.

Turning to `Cc1nnsc1C(=O)Nc1ccc(-n2nc(C(F)(F)F)cc2Br)cc1`, the results for the IC50 in assay [2], in [3] and in assay [6] were 5.9 nM, 92 nM and 2600 nM, respectively. The inhibition in vivo at 30 mg/kg in assay [4] turned out to be 8.3%. The Ratio IC50 in [5] was 28.

In the case of `Cc1nnsc1C(=O)Nc1ccc(-n2nc(C(F)(F)F)cc2C)cc1`, the inhibition in assay [1] amounted to 46%. Also, the IC50 in [2] stood at 18 nM; in assay [3], 220 nM. Also, the inhibition in vivo at 30 mg/kg in assay [4] was 24%. In [5], the Ratio IC50 is greater than 45.

On to `COc1ncccc1C(=O)Nc1ccc(-n2nc(C(F)(F)F)cc2C(F)(F)F)cc1`, for which the half-maximal inhibitory concentration (IC50) stood at 120 nM in assay [3] and 2900 nM in assay [6]. Also, the Ratio IC50 in [5] was 24.

For the compound `O=C(Nc1ccc(-n2nc(C(F)(F)F)cc2C(F)(F)F)cc1)c1c[nH]cn1`, the inhibition in assay [8] came to 29%.

Turning to `O=C(Nc1ccc(-n2nc(C(F)(F)F)cc2C(F)(F)F)cc1)c1cncc(Cl)c1`, the inhibition in [1] is 31%. For the same compound, the IC50 worked out at 34 nM in assay [2] and 110 nM in assay [3]. Besides, the inhibition in vivo at 30 mg/kg in assay [4] amounted to 42%. In [5], the Ratio IC50 is greater than 91.

With `O=C(Nc1ccc(-n2nc(C(F)(F)F)cc2C(F)(F)F)cc1)c1cccnc1Cl`, the half-inhibitory concentration (IC50) in [3] turned out to be 240 nM; in assay [6], 4500 nM. Further, in assay [5], the Ratio IC50 was 19.

With `O=C(Nc1ccc(-n2nc(C(F)(F)F)cc2C(F)(F)F)cc1)c1cnccc1Cl`, the half-inhibitory concentration (IC50) in assay [2] came to 18 nM; in [3], 160 nM; in [6], 5100 nM. Besides, the inhibition in vivo at 30 mg/kg in assay [4] was -18%. The Ratio IC50 in [5] was found to be 32.

On to `O=C(Nc1ccc(-n2nc(C(F)(F)F)cc2C(F)(F)F)cc1)c1cccnc1O`, for which the half-maximal inhibitory concentration (IC50) in [3] came out at 3300 nM.

Turning to `Cc1cc(C)c(C(=O)Nc2ccc(-n3nc(C(F)(F)F)cc3C(F)(F)F)cc2)cn1`, the inhibition in [1] amounted to 41%. Moreover, the IC50 in assay [2] worked out at 33 nM; in assay [3], 290 nM. In [4], the inhibition in vivo at 30 mg/kg came out at 64%. Also, the Ratio IC50 in [5] was greater than 34. Also, the median effective dose (ED50) in [7] stood at 1.3 mg/kg.
